≈ marks a conversion by molar mass, not a printed value.
Columns and labels:
L6 = experiment: Cytotoxicity against rat L6 cells after 72 hrs by resazurin assay; format: cell-based; conditions: L6, 72 h
Procedure, shortened: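 L6 rat skeletal myoblasts, 4×10^4 cells/well in RPMI 1640 with 10% FBS and L-glutamine; seven 3-fold serial dilutions, 90 to 0.123 µg/mL; 72 h; microscopic check of controls and sterility; resazurin added, 2 h further; fluorescence read at ex 536/em 588 nm.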

Leishmania donovani = experiment: Leishmanicidal activity against Leishmania donovani MHOM/ET/67/L82 amastigote forms after 72 hrs by resazurin assay; format: functional, organism-based; conditions: MHOM/ET/67/L82, 72 h
Trypanosoma cruzi = experiment: Trypanocidal activity against trypomastigote Trypanosoma cruzi Tulahuen C2C4 infected in L6 cells after 96 hrs by beta-galactosidase reporter gene assay; format: functional, organism-based; conditions: Tulahuen C2C4, L6, 96 h
Plasmodium falciparum = experiment: Antimalarial activity against chloquine- and pyrimethamine-resistant Plasmodium falciparum K1 erythrocytic stage assessed as inhibition of [3H]hypoxanthine incorporation after 48 hrs by liquid scintillation counting; format: functional, organism-based
Procedure, shortened: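 Erythrocytic-stage cultures in hypoxanthine-free RPMI 1640 with 5% Albumax, exposed to serial drug dilutions at 37 °C under reduced oxygen for 48 h. 0.5 μCi [3H]-hypoxanthine per well was then added for a further 24 h. Cells were harvested onto glass-fibre filters and counted as CPM, expressed as % of untreated controls. IC50 was read from dose–response curves. Chloroquine was the reference.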

[1] = tested on: Trypanosoma brucei rhodesiense; experiment: Trypanocidal activity against Trypanosoma brucei rhodesiense STIB 900 bloodstream forms after 72 hrs by resazurin assay; format: functional, organism-based; conditions: STIB 900, 72 h
Procedure, shortened: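 Bloodstream forms, 10^4/well, in MEM with 25 mM HEPES, extra glucose, non-essential amino acids, 0.2 mM 2-mercaptoethanol, 1 mM pyruvate, 15% heat-inactivated horse serum; seven 3-fold dilutions 90 to 0.123 µg/mL; 37 °C, 5% CO2, 72 h; resazurin 2–4 h more; fluorescence ex 536/em 588 nm; melarsoprol standard.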

| SMILES | IC50 (L6) | IC50 (Leishmania donovani) | IC50 (Trypanosoma cruzi) | IC50 (Plasmodium falciparum) | IC50 [1] |
| --- | --- | --- | --- | --- | --- |
| COc1ccc(-c2noc(CN3N=N[C@@H]4C(=O)N(c5ccccc5)C(=O)[C@@H]43)n2)cc1 | > 100 µg/mL | 3.4 µg/mL (≈ 8.41 µM) | 54 µg/mL (≈ 134 µM) | 17 µg/mL (≈ 42 µM) | 16.9 µg/mL (≈ 41.8 µM) |
| Cc1ccc(-c2noc(CN3N=N[C@@H]4C(=O)N(c5ccccc5)C(=O)[C@@H]43)n2)cc1 | 15.2 µg/mL (≈ 39.1 µM) | 2.2 µg/mL (≈ 5.66 µM) | 38.9 µg/mL (≈ 100 µM) | 13.2 µg/mL (≈ 34 µM) | 8.4 µg/mL (≈ 21.6 µM) |
| O=C1[C@H]2N=NN(Cc3nc(-c4ccccc4)no3)[C@H]2C(=O)N1c1ccccc1 | 47.3 µg/mL (≈ 126 µM) | 1.6 µg/mL (≈ 4.27 µM) | 46.1 µg/mL (≈ 123 µM) | 22.6 µg/mL (≈ 60.4 µM) | 7 µg/mL (≈ 18.7 µM) |
| O=C1[C@H]2N=NN(Cc3nc(-c4ccc([N+](=O)[O-])cc4)no3)[C@H]2C(=O)N1c1ccccc1 | > 100 µg/mL | 2 µg/mL (≈ 4.77 µM) | 41.1 µg/mL (≈ 98 µM) | 14.7 µg/mL (≈ 35.1 µM) | 8 µg/mL (≈ 19.1 µM) |
| O=C(Cn1ccnc1[N+](=O)[O-])NCc1ccccc1 [BENZNIDAZOLE] |  |  | 0.464 µg/mL (≈ 1.78 µM) |  |  |
| O=C1[C@H]2N=NN(Cc3nc(-c4ccc(F)cc4)no3)[C@H]2C(=O)N1c1ccccc1 | > 100 µg/mL | 4.1 µg/mL (≈ 10.4 µM) | 62.4 µg/mL (≈ 159 µM) | 23.6 µg/mL (≈ 60.2 µM) | 12.3 µg/mL (≈ 31.3 µM) |
| O=C1[C@H]2N=NN(Cc3nc(-c4ccc(Cl)cc4)no3)[C@H]2C(=O)N1c1ccccc1 | 49.5 µg/mL (≈ 121 µM) | 3.2 µg/mL (≈ 7.83 µM) | 49 µg/mL (≈ 120 µM) | 24.9 µg/mL (≈ 60.9 µM) | 17.2 µg/mL (≈ 42.1 µM) |
| O=C1[C@H]2N=NN(Cc3nc(-c4ccc(C(F)(F)F)cc4)no3)[C@H]2C(=O)N1c1ccccc1 | 44.4 µg/mL (≈ 100 µM) | 3.7 µg/mL (≈ 8.36 µM) | 51.4 µg/mL (≈ 116 µM) | 15 µg/mL (≈ 33.9 µM) | 13.9 µg/mL (≈ 31.4 µM) |
| O=C1[C@H]2N=NN(Cc3nc(-c4ccc(Br)cc4)no3)[C@H]2C(=O)N1c1ccccc1 | 58.6 µg/mL (≈ 129 µM) | 3.5 µg/mL (≈ 7.72 µM) | 54.9 µg/mL (≈ 121 µM) | 26.9 µg/mL (≈ 59.3 µM) | 18.2 µg/mL (≈ 40.2 µM) |
| CN(C)c1ccc(-c2noc(CN3N=N[C@@H]4C(=O)N(c5ccccc5)C(=O)[C@@H]43)n2)cc1 | > 100 µg/mL | 4.5 µg/mL (≈ 10.8 µM) | 36.6 µg/mL (≈ 87.7 µM) | 21 µg/mL (≈ 50.3 µM) | 13.1 µg/mL (≈ 31.4 µM) |
| COc1cc([C@@H]2c3cc4c(cc3[C@H](O)[C@H]3COC(=O)[C@H]23)OCO4)cc(OC)c1OC [PODOFILOX] | 0.007 µg/mL (≈ 0.0169 µM) |  |  |  |  |
| CSc1ccc(-c2noc(CN3N=N[C@@H]4C(=O)N(c5ccccc5)C(=O)[C@@H]43)n2)cc1 | > 100 µg/mL | 3.5 µg/mL (≈ 8.32 µM) | 48.5 µg/mL (≈ 115 µM) | 20.6 µg/mL (≈ 49 µM) | 16.3 µg/mL (≈ 38.8 µM) |
| CCCCCCCCCCCCCCCCOP(=O)([O-])OCC[N+](C)(C)C [MILTEFOSINE] |  | 0.171 µg/mL (≈ 0.42 µM) |  |  |  |
| O=C1[C@H]2N=NN(Cc3nc(-c4ccc(I)cc4)no3)[C@H]2C(=O)N1c1ccccc1 | 48.6 µg/mL (≈ 97.2 µM) | 3.6 µg/mL (≈ 7.2 µM) | 47.2 µg/mL (≈ 94.4 µM) | 20.4 µg/mL (≈ 40.8 µM) | 18.8 µg/mL (≈ 37.6 µM) |

From ChEMBL document CHEMBL1933052, “Synthesis and anti-protozoal activity of novel dihydropyrrolo[3,4-d][1,2,3]triazoles” (Eur J Med Chem, 2012)
